In ChEMBL document CHEMBL1138485, “Discovery of inducible nitric oxide synthase (iNOS) inhibitor development candidate KD7332, part 1: Identification of a novel, potent, and selective series of quinolinone iNOS dimerization inhibitors that are orally active in rodent pain models” (J Med Chem, 2009):
pEC50: −log10 of the molar value.

Experiments:
Format in all cases: cell-based
[1] = biological target: Nitric oxide synthase, inducible (Homo sapiens, UniProt P35228); test: Inhibition of human iNOS expressed in HEK293 cells assessed as NO production by transient transfection assay
In short: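 HEK293 cells grown to ~70% confluence in DMEM/10% FBS with pen/strep. Cells transiently transfected with 10 µg human or murine iNOS plasmid (Fugene 6), 4 h at 37 °C, 10% CO2. Trypsinized, plated at 5 × 10⁵ cells/mL and dosed at once; 1400W 100 µM final as positive control. After 18 h, NO read as DAN fluorescence (10 µg/mL, 20 min RT, then NaOH). EC50 from 3 runs, 10-point curves, n = 8/point.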

Nitric oxide synthase 1 [2] = biological target: T1, Nitric oxide synthase 1 (Homo sapiens, UniProt P29475); test: Inhibition of human nNOS expressed in HEK293 cells assessed as NO production at 10 uM by transient transfection assay relative to BBS-4
In short: (§1)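 HEK293 cells transiently transfected with human eNOS (15 µg plasmid) or nNOS (10 µg plasmid), Fugene 6 at 3:1 µL:µg, 4 h at 37 °C, 10% CO2. Plated at 5 × 10⁵ cells/mL with compound; SEITU 100 µM final as positive control. After 24 h, activated with A23187 (83 nM final, eNOS) or ionomycin (30 µM final, nNOS). After 18 h more, NO read by DAN fluorescence. Inhibition is relative to the maximal inhibition by the control dimerization inhibitor. 3 runs, 10-point curves, n = 3/point.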

Nitric oxide synthase 3 = biological target: T2, Nitric oxide synthase 3 (Homo sapiens, UniProt P29474); test: Inhibition of human eNOS expressed in HEK293 cells assessed as NO production by transient transfection assay
T2 sequence (P29474 whole entry): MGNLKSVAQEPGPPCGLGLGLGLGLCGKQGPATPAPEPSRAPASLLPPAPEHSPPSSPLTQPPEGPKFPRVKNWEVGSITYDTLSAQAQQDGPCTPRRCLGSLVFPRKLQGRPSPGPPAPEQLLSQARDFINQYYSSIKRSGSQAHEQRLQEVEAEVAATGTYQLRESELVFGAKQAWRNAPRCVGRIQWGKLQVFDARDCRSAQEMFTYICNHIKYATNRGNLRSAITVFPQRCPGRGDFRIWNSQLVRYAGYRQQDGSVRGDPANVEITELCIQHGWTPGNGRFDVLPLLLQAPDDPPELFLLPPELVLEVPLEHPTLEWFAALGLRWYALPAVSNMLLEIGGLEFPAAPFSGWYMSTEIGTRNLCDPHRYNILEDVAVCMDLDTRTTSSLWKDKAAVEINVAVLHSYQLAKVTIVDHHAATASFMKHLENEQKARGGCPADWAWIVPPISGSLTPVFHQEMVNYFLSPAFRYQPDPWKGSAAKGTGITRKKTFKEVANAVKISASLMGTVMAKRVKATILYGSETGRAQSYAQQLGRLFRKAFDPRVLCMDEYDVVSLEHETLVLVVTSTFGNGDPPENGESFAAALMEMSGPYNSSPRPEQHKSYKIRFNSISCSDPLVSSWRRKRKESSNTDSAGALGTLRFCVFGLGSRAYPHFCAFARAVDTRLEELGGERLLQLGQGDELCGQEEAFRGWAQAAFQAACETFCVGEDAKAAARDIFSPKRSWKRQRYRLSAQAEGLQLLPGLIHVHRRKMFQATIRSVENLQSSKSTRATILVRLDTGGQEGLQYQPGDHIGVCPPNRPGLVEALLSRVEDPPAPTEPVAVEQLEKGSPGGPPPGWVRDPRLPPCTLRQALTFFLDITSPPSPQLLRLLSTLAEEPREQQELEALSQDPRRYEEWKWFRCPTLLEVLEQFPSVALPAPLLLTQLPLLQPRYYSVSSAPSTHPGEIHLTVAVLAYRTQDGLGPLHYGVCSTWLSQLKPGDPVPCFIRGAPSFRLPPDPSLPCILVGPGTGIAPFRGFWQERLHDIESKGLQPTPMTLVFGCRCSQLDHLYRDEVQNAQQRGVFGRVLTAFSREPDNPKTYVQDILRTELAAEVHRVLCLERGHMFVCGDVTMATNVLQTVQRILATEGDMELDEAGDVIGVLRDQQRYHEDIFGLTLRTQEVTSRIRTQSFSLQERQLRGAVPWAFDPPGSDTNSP
In short: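 HEK293 cells grown to ~70% confluence in DMEM/10% FBS with pen/strep, transfected with 15 µg human eNOS plasmid plus Fugene 6 (3:1 µL:µg), 4 h at 37 °C, 10% CO2. Cells replated at 5 × 10⁵/mL, compound added at once, 24 h incubation, then A23187 (83 nM final). After 18 h, NO read by DAN fluorescence.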

[3] = biological target: T3, Nitric oxide synthase 3 (Homo sapiens) (UniProt P29474); test: Inhibition of human eNOS expressed in HEK293 cells assessed as NO production at 100 uM by transient transfection assay relative to BBS-4; in short: as §1
T3 sequence (whole entry): T2 sequence (P29474 whole entry)

Nitric oxide synthase 1 [4] = biological target: T1, Nitric oxide synthase 1; test: Inhibition of human nNOS expressed in HEK293 cells assessed as NO production by transient transfection assay

Sequence of Nitric oxide synthase, inducible (P35228 whole entry): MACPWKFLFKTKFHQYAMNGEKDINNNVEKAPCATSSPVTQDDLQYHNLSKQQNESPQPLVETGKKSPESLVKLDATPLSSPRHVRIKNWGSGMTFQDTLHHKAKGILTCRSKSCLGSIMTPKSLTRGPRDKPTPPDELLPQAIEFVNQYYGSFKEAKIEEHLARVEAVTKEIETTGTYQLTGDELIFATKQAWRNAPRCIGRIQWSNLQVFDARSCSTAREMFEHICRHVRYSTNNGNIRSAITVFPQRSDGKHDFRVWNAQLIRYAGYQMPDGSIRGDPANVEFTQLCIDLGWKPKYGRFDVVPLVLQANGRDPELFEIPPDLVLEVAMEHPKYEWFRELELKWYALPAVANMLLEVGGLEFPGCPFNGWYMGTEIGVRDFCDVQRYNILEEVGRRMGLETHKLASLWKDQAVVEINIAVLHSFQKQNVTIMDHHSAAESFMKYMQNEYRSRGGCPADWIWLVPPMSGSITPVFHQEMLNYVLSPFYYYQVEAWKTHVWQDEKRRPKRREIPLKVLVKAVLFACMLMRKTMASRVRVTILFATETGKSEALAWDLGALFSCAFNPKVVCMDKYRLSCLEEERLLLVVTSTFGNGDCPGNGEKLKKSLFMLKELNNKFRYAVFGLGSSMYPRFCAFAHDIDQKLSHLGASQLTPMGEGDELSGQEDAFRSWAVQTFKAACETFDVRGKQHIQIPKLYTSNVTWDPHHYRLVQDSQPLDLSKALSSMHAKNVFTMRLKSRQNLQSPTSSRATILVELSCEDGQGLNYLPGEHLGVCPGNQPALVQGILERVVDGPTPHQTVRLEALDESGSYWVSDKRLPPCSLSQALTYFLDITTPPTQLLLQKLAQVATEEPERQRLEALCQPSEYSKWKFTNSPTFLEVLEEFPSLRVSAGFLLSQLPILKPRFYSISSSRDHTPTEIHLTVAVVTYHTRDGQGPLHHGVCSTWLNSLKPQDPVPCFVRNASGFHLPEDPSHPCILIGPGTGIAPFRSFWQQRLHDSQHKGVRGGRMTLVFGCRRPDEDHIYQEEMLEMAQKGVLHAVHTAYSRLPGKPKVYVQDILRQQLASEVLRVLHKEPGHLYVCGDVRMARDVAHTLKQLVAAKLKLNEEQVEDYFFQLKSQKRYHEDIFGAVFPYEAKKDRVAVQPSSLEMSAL
T1 sequence (P29475 whole entry): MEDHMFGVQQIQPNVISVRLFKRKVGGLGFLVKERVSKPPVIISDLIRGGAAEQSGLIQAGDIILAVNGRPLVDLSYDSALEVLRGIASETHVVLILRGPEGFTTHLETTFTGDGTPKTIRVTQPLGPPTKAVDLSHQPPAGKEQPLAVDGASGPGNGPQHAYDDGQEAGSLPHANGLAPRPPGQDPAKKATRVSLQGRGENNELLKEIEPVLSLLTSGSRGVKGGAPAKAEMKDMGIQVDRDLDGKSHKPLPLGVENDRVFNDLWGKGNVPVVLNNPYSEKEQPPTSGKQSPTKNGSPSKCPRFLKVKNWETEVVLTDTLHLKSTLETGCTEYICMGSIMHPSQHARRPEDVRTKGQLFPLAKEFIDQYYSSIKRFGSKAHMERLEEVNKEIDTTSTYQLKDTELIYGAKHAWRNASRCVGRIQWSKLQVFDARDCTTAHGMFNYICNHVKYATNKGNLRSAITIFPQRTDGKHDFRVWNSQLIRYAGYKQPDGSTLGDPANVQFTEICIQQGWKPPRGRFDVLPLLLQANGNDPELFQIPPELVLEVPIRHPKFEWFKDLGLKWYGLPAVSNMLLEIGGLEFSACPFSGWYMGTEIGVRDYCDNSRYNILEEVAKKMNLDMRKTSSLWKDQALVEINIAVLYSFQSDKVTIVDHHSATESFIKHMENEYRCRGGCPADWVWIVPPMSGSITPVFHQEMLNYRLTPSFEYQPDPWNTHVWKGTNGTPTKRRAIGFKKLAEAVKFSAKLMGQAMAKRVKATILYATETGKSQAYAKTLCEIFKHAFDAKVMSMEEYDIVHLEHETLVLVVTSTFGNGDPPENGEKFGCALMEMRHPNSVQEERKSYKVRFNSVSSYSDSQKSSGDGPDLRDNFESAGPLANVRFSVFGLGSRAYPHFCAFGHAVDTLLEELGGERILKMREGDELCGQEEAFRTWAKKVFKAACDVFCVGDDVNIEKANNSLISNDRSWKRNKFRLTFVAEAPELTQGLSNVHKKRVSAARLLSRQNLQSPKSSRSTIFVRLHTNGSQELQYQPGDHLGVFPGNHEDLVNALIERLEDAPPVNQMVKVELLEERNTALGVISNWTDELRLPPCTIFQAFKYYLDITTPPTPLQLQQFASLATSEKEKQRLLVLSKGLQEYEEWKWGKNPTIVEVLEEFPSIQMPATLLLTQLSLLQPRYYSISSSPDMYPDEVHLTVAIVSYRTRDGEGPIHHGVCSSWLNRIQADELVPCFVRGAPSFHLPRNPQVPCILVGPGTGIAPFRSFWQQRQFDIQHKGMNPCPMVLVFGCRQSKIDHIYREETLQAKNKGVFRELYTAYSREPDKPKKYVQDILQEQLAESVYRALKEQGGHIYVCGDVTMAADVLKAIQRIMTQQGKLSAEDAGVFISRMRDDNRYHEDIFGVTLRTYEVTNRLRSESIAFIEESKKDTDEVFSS

Cc1ncsc1C(=O)N(Cc1cc(=O)[nH]c2ccccc12)c1ccccc1
pEC50 [1]: 6.30
inhibition (Nitric oxide synthase 1 [2]): < 50%
pEC50 (Nitric oxide synthase 3): < 4.00
inhibition [3]: < 50%
pEC50 (Nitric oxide synthase 1 [4]): < 5.00

O=C(c1ccco1)N(Cc1cc(=O)[nH]c2ccccc12)c1ccccc1
pEC50 [1]: 5.89
inhibition (Nitric oxide synthase 1 [2]): < 50%
pEC50 (Nitric oxide synthase 3): < 4.00
inhibition [3]: < 50%
pEC50 (Nitric oxide synthase 1 [4]): < 5.00

Cc1ncsc1C(=O)N(Cc1cc(=O)oc2c(F)cccc12)c1cccc(Cl)c1
pEC50 [1]: 5.70

Cc1ncsc1C(=O)N(Cc1cc(=O)[nH]c2ccccc12)c1cccc(Cl)c1
pEC50 [1]: 6.77
inhibition (Nitric oxide synthase 1 [2]): < 50%
pEC50 (Nitric oxide synthase 3): < 4.00
inhibition [3]: < 50%
pEC50 (Nitric oxide synthase 1 [4]): < 5.00

COc1cccc(N(Cc2cc(=O)[nH]c3c(F)cccc23)C(=O)c2scnc2C)c1
pEC50 [1]: 6.00
inhibition (Nitric oxide synthase 1 [2]): < 50%
pEC50 (Nitric oxide synthase 3): < 4.00
inhibition [3]: < 50%
pEC50 (Nitric oxide synthase 1 [4]): < 5.00

Cc1ncsc1C(=O)N(Cc1cc(=O)[nH]c2c(Cl)cccc12)c1cccc(Cl)c1
pEC50 [1]: 5.89
inhibition (Nitric oxide synthase 1 [2]): < 50%
pEC50 (Nitric oxide synthase 3): < 4.00
inhibition [3]: < 50%
pEC50 (Nitric oxide synthase 1 [4]): < 5.00

Cc1ncccc1C(=O)N(Cc1cc(=O)[nH]c2c(F)cccc12)c1cccc(Cl)c1
pEC50 [1]: 6.46
pEC50 (Nitric oxide synthase 3): < 4.00
inhibition [3]: < 50%
pEC50 (Nitric oxide synthase 1 [4]): 5.10

Cc1cnccc1C(=O)N(Cc1cc(=O)[nH]c2c(F)cccc12)c1cccc(Cl)c1
pEC50 [1]: 7.05
pEC50 (Nitric oxide synthase 3): 4.89
pEC50 (Nitric oxide synthase 1 [4]): 5.68

Cc1ncsc1C(=O)N(Cc1cc(=O)[nH]c2ccc(F)cc12)c1cccc(Cl)c1
pEC50 [1]: 6.52
inhibition (Nitric oxide synthase 1 [2]): < 50%
pEC50 (Nitric oxide synthase 3): < 4.00
inhibition [3]: < 50%
pEC50 (Nitric oxide synthase 1 [4]): < 5.00

Cc1noc(C)c1C(=O)N(Cc1cc(=O)[nH]c2c(F)cccc12)c1cccc(Cl)c1
pEC50 [1]: 7.80
pEC50 (Nitric oxide synthase 3): 5.17
pEC50 (Nitric oxide synthase 1 [4]): 6.30

Cc1ncsc1C(=O)N(Cc1cc(=O)[nH]c2cccc(F)c12)c1cccc(Cl)c1
pEC50 [1]: 6.30
inhibition (Nitric oxide synthase 1 [2]): < 50%
pEC50 (Nitric oxide synthase 3): < 4.00
inhibition [3]: < 50%
pEC50 (Nitric oxide synthase 1 [4]): < 5.00

Cc1cccnc1C(=O)N(Cc1cc(=O)[nH]c2c(F)cccc12)c1cccc(Cl)c1
pEC50 [1]: 6.38
pEC50 (Nitric oxide synthase 3): < 4.00
inhibition [3]: < 50%
pEC50 (Nitric oxide synthase 1 [4]): 5.39

O=C(C1CCCC1)N(Cc1cc(=O)[nH]c2c(F)cccc12)c1cccc(Cl)c1
pEC50 [1]: 6.11
pEC50 (Nitric oxide synthase 3): < 4.00
inhibition [3]: < 50%
pEC50 (Nitric oxide synthase 1 [4]): 4.99

Cc1ncsc1C(=O)N(Cc1cc(=O)[nH]c2cc(F)ccc12)c1cccc(Cl)c1
pEC50 [1]: 7.28
pEC50 (Nitric oxide synthase 3): 4.48
pEC50 (Nitric oxide synthase 1 [4]): 5.47

Cc1ncsc1C(=O)N(Cc1cc(=O)[nH]c2c1CCCC2)c1cccc(Cl)c1
pEC50 [1]: 5.94

Cc1ncsc1C(=O)N(Cc1cc(=O)[nH]c2c(F)cccc12)c1ccc(Cl)cc1
pEC50 [1]: 6.62
inhibition (Nitric oxide synthase 1 [2]): < 50%
pEC50 (Nitric oxide synthase 3): < 4.00
inhibition [3]: < 50%
pEC50 (Nitric oxide synthase 1 [4]): < 5.00

Cc1ccncc1C(=O)N(Cc1cc(=O)[nH]c2c(F)cccc12)c1cccc(Cl)c1
pEC50 [1]: 7.31
pEC50 (Nitric oxide synthase 3): 4.39
pEC50 (Nitric oxide synthase 1 [4]): 5.66

Cc1ncsc1C(=O)N(Cc1cncc2c(F)c(F)ccc12)c1cccc(Cl)c1
pEC50 [1]: 6.70
inhibition (Nitric oxide synthase 1 [2]): < 50%
pEC50 (Nitric oxide synthase 3): 4.43
pEC50 (Nitric oxide synthase 1 [4]): < 5.00

O=C(c1ccco1)N(Cc1cc(=O)[nH]c2c(F)cccc12)c1ccccc1
pEC50 [1]: 5.96
inhibition (Nitric oxide synthase 1 [2]): < 50%
pEC50 (Nitric oxide synthase 3): < 4.00
inhibition [3]: < 50%
pEC50 (Nitric oxide synthase 1 [4]): < 5.00

Cc1ncsc1C(=O)N(Cc1cc(=O)[nH]c2c(F)cccc12)c1cccc(C#N)c1
pEC50 [1]: 7.25
inhibition (Nitric oxide synthase 1 [2]): 2.7%
pEC50 (Nitric oxide synthase 3): < 4.00
inhibition [3]: < 50%
pEC50 (Nitric oxide synthase 1 [4]): 5.57

Cc1ncsc1C(=O)N(Cc1cc(=O)oc2c(F)c(F)ccc12)c1cccc(Cl)c1
pEC50 [1]: 6.08

Cc1ncsc1C(=O)N(Cc1cc(=O)[nH]c2c(F)cccc12)c1ccccc1
pEC50 [1]: 6.70
inhibition (Nitric oxide synthase 1 [2]): < 50%
pEC50 (Nitric oxide synthase 3): < 4.00
inhibition [3]: < 50%
pEC50 (Nitric oxide synthase 1 [4]): < 5.00

Cc1ncsc1C(=O)N(Cc1cncc2c(F)cccc12)c1cccc(Cl)c1
pEC50 [1]: 6.12

Cc1ncsc1C(=O)N(Cc1cc(=O)[nH]c2c(F)cccc12)c1ccccc1Cl
pEC50 [1]: 4.89
inhibition (Nitric oxide synthase 1 [2]): < 50%
pEC50 (Nitric oxide synthase 3): < 4.00
inhibition [3]: < 50%
pEC50 (Nitric oxide synthase 1 [4]): < 5.00

Cc1cccc(N(Cc2cc(=O)[nH]c3c(F)cccc23)C(=O)c2scnc2C)c1
pEC50 [1]: 7.00
inhibition (Nitric oxide synthase 1 [2]): < 50%
pEC50 (Nitric oxide synthase 3): < 4.00
inhibition [3]: < 50%
pEC50 (Nitric oxide synthase 1 [4]): < 5.00

O=C(c1cncs1)N(Cc1cc(=O)[nH]c2c(F)cccc12)c1cccc(Cl)c1
pEC50 [1]: 7.28
pEC50 (Nitric oxide synthase 3): < 4.00
inhibition [3]: < 50%

Cc1ncsc1C(=O)N(Cc1cc(=O)[nH]c2c(F)cccc12)c1cccc(F)c1
pEC50 [1]: 7.21
pEC50 (Nitric oxide synthase 3): 4.82
